BaF3 tox = reduces parental Ba/F3 cell viability, JAK2V617F counter-screen; CellTiter-Glo ATP luminescence; 220,000 compounds, 1.1% hits; inhibition, % at 5.6 µM;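 active means inhibition above a per-campaign cutoff, the mean inhibition of all tested compounds plus 3 SD, cut at about 27% in these data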;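 further: 0% = DMSO wells and 100% = JAK Inhibitor I control wells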
MT stabilizer = microtubule stabilization, imaging screen; HeLa tubulin immunostaining HCS, 24 h; share of cells brighter than vehicle mean+2SD; % tubulin-high responders, % at 10 µM; 200,000 compounds, 0.83% hits; AID 2205;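 active means plate Z-score above 3 for both tubulin-high and condensed-nucleus cell shares, with cell loss under 80%, at 10 µM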;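 further: anti alpha tubulin signal scored within the nucleus-defined area of each cell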
b-catenin transl = modulators of beta-catenin nuclear translocation | HeLa beta-catenin nuclear translocation, immunofluorescence imaging | nuclear translocation activity, % at 5 µM | 190,000 compounds, 0.3% hits;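 active means nuclear translocation activity above 50% at 5 µM, with a well cell count of 50 or more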;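 further: per-cell ratio of nuclear to cytoplasmic median beta-catenin stain intensity; plate controls were DMSO negative control for no effect and GSK-3 inhibitor IX positive control for full effect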
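assay system = human HeLa cells, endogenous beta-catenin | times = compound treatment 24 h, 37°C, 5% CO2 | detection = Anti-beta-catenin immunofluorescence on PFA-fixed, Triton-permeabilized cells, DAPI nuclei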
L major viab = Leishmania major promastigote growth inhibition; inhibition, % at 10 µM; AID 1063; 200,000 compounds, 9% hits; Leishmania major promastigotes, resazurin fluorescence viability; in the data active means inhibition above about 50%;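 further: promastigotes grown with compound for 44 hours at 28 °C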
Ba/F3 V617F tox = loss of viability in JAK2V617F-driven Ba/F3 cells. inhibition, % at 5.6 µM. 220,000 compounds, 1.1% hits. Ba/F3 EpoR-JAK2V617F viability, ATP luminescence;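 active means inhibition above the campaign mean plus 3 SD over all tested compounds, cut at about 24% in these data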;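 further: cytokine-independent growth of Ba/F3 cells driven by EpoR plus mutant JAK2; 0% = DMSO-treated cells and 100% = JAK inhibitor I control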
APP transl inh = APP translation inhibition. 190,000 compounds, 0.82% hits. inhibition, % at 2 µM. SH-SY5Y APP 5'UTR-luciferase reporter, luminescence;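 active means inhibition above a set limit, derived from the sample mean plus 3 SD, cut at about 45% in these data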
Numbers without * were called inactive; · = no result shown. In the library only some 9.6% were active in any assay of this set; here they are far more common.

SMILES	BaF3 tox	MT stabilizer	b-catenin transl	L major viab	Ba/F3 V617F tox	APP transl inh
Cc1ccc2c(c1)cc(CN(Cc1ccc3c(c1)OCO3)C(=O)c1ccccc1)c1nnnn12	-4	3	-3	59*	-5	-20
Cc1ccc(-c2[nH]ncc2/C=N/n2c(COc3ccccc3C)nc3ccccc3c2=O)cc1	6	3	3	75*	1	36
COc1cc([N+](=O)[O-])ccc1NC(=O)CSc1nc2ccccc2n1-c1ccccc1	6	2	2	92*	-1	-13
O=C(Cc1ccccc1)Nc1ccc(C(=O)NCC2COc3ccccc3O2)cc1 (stereo not drawn)	2	5	1	3	-3	-14
Cc1ccc(-n2c(C)cc(C(=O)COC(=O)c3ccc[nH]c3=O)c2C)cc1	8	3	-1	70*	7	-65
COc1ccc(-c2c[n+](CC(=O)c3cccs3)c3n2CCC3)cc1	29*	·	0	·	19	·
CCC(C(=O)NCc1ccccc1OC)c1ccccc1 (stereo not drawn)	5	1	-3	-5	-1	14
CCN(CCC(=O)Nc1ccc(Br)c(C)c1)Cc1ccccc1	5	1	-2	92*	0	20
Cc1ccc2nc(-c3ccc(N4C(=NC(=O)CCC(=O)O)SC5CS(=O)(=O)CC54)cc3)sc2c1 (stereo not drawn)	9	8	1	-8	0	-56
CC1CCc2nc(/C(C#N)=C/c3ccncc3)sc2C1 (stereo not drawn)	2	3	-2	53*	0	-47
Cc1cccc(OCCCCCn2ccnc2)c1C	5	4	0	99*	-1	2
CCN(CC)CCN1C(=O)c2cccc3cc(N)cc(c23)C1=O	70*	·	1	·	82*	·
c1ccc(-c2c[nH]c3[n+]2CCCCC3)cc1	6	2	·	-1	3	7
c1ccc(-c2ccccc2OCCCN2CCOCC2)cc1	-1	4	0	40	-5	-21
Cc1sc(NC(=O)CCCC(=O)O)c(C(N)=O)c1-c1ccccc1	5	1	1	-6	-1	49*
OCCN(CCO)CC(O)COc1ccc(Br)cc1 (stereo not drawn)	0	·	1	·	-1	·
COC(=O)CNc1c(-c2ccccc2)nc2ccc(Br)cn12	10	1	·	6	5	-35
COc1cccc2[nH]c3c(N4CCc5ccccc5C4)ncnc3c12	1	·	2	·	-5	·
CCC(C)NS(=O)(=O)c1ccc(NC(=O)C(Sc2ccccc2)c2ccccc2)cc1 (stereo not drawn)	8	6	0	68*	-3	8
Cc1nnc(NC(=O)c2ccc(S(=O)(=O)N3CCc4ccccc4C3)cc2)o1	0	3	3	-6	-1	-15
C/C(=N\NC(=O)Cn1nc(C)cc1C)c1ccc([N+](=O)[O-])cc1	3	·	1	·	3	·
O=C(CSc1nc2cc(C(F)(F)F)ccc2n1Cc1ccccc1)NC1CCS(=O)(=O)C1 (stereo not drawn)	11	3	-4	97*	3	-7
Clc1ccc(-c2ccccc2)nn1	1	·	0	·	-1	·
COc1cc(Cl)c(S(=O)(=O)N2CCCC2)cc1Cl	7	2	0	-2	2	23
Cc1ccc(Cn2c([N+](=O)[O-])cnc2C)cc1	7	4	4	-7	1	-5
SMILES	BaF3 tox	MT stabilizer	b-catenin transl	L major viab	Ba/F3 V617F tox	APP transl inh
CC(C)c1ccc(OCC(=O)NCc2ccco2)cc1	-1	2	·	-4	-4	-6
O=C(N/N=C/c1ccc(F)cc1)c1sccc1OCc1ccc(F)cc1	-1	34*	87*	88*	2	-4
Cc1ccc(CNC(=O)CSc2nc3ccccc3c(=O)n2CCCO)cc1	-2	2	-1	5	-5	-1
CCSc1ncc(/C=N/Nc2ccc(Cl)cc2)n1C	1	3	7	78*	-3	-70
COc1cc(/C=C2/CC/C(=C/c3ccc(O)c(OC)c3)C2=O)ccc1O	0	·	45	·	-4	·
O=C(CN1CCN(c2ccc(O)cc2)CC1)Nc1cc(S(=O)(=O)N2CCCCC2)ccc1Cl	11	5	-3	99*	-3	10
CCOc1ccccc1CN1CCN(S(C)(=O)=O)CC1	5	6	-4	82*	1	4

Assay outcomes (PubChem BioAssay)
